Measured values: ChEMBL document CHEMBL1165950, “Design and synthesis of new potent anticancer pyrazoles with high FLT3 kinase inhibitory selectivity” (Bioorg Med Chem, 2010)

Tests used:
Type in all cases: functional
[1] = test system: HCT-15; experiment: Cytotoxicity against human HCT15 cells assessed as cell growth at 100 nM after 48 hrs by sulforhodamine B assay; details: HCT-15, 48 h, read-out: Activity
[2] = test system: LOX IMVI; experiment: Cytotoxicity against human LOXIMVI cells assessed as cell growth at 100 nM after 48 hrs by sulforhodamine B assay; details: read-out: Activity
[3] = test system: HL-60(TB); experiment: Cytotoxicity against human HL-60(TB) cells assessed as cell growth at 0.01 uM after 48 hrs by sulforhodamine B assay; details: HL-60, 48 h, read-out: Activity
Summary of the method: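 NCI 60-cell panel. Cells are grown in RPMI 1640 with 5% FBS and 2 mM L-glutamine, seeded at 5000–40,000 cells/well according to doubling time, and preincubated 24 h. Time-zero plates are TCA-fixed. Compound from DMSO stock is given at five 10-fold or 1/2-log concentrations for 48 h at 37 °C, 5% CO2. Suspension cells are fixed with 80% TCA (final 16%) and SRB-stained, with absorbance at 515 nm. Percent growth is derived from Tz, control and test readings.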

[4] = Cytotoxicity against human Hs 578T cells assessed as cell growth at 100 nM after 48 hrs by sulforhodamine B assay; details: read-out: Activity
[5] = test system: SF-539; experiment: Cytotoxicity against human SF539 cells assessed as cell growth at 10 uM; details: read-out: Activity
Summary of the method: (§1)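 NCI-60 screen: cells grown in RPMI 1640 with 5% FBS and 2 mM L-glutamine, plated at 5000–40,000 cells/well according to doubling time, and preincubated 24 h at 37 °C, 5% CO2. The single 10 µM dose (DMSO stock) was added, then incubated 48 h. Cells were TCA-fixed and stained with 0.4% SRB, read at 515 nm, and growth % calculated against time-zero and control plates.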

[6] = test system: M14; experiment: Cytotoxicity against human M14 cells assessed as cell growth at 10 uM; details: read-out: Activity; summary of the method: as §1
[7] = test system: NCI/ADR-RES; experiment: Cytotoxicity against human NCI/ADR-RES cells assessed as cell growth at 10 uM; details: read-out: Activity; summary of the method: as §1
[8] = test system: SK-OV-3; experiment: Cytotoxicity against human SKOV3 cells assessed as cell growth at 10 uM; details: read-out: Activity; summary of the method: as §1
[9] = test system: TK-10; experiment: Cytotoxicity against human TK10 cells assessed as cell growth at 10 uM; details: read-out: Activity; summary of the method: as §1
[10] = test system: NCI-H522; experiment: Cytotoxicity against human NCI-H522 cells assessed as cell growth at 1 uM after 48 hrs by sulforhodamine B assay; details: NCI-H522, 48 h, read-out: Activity
[11] = test system: SF-268; experiment: Cytotoxicity against human SF268 cells assessed as cell growth at 1 uM after 48 hrs by sulforhodamine B assay; details: SF-268, 48 h, read-out: Activity
[12] = test system: NCI-H226; experiment: Cytotoxicity against human NCI-H226 cells assessed as cell growth at 0.001 uM after 48 hrs by sulforhodamine B assay; details: NCI-H226, 48 h, read-out: Activity
[13] = test system: LOX IMVI; experiment: Cytotoxicity against human LOXIMVI cells assessed as cell growth at 0.01 uM after 48 hrs by sulforhodamine B assay; details: read-out: Activity
[14] = test system: HCT-116; experiment: Growth inhibition of human HCT116 cells after 48 hrs by sulforhodamine B assay; details: HCT-116, 48 h; for CC50: read-out: LC50 (the source's name)
Summary of the method: (§2)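 NCI 60-cell screen, five-dose mode. Cells grown in RPMI 1640 with 5% FBS and 2 mM L-glutamine and plated at 5000-40,000 cells/well according to doubling time. After 24 h preincubation, a Tz plate was TCA-fixed. Five concentrations (10-fold or 1/2 log dilutions) were applied for 48 h at 37 °C. SRB staining read at 515 nm. IC50 taken from [(Ti-Tz)/(C-Tz)]×100 = 50.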

[15] = test system: SF-295; experiment: Growth inhibition of human SF295 cells after 48 hrs by sulforhodamine B assay; details: SF-295, 48 h; for CC50: read-out: LC50 (the source's name); summary of the method: as §2
[16] = test system: SNB-19; experiment: Growth inhibition of human SNB19 cells after 48 hrs by sulforhodamine B assay; details: SNB-19, 48 h; for CC50: read-out: LC50 (the source's name); summary of the method: as §2
[17] = test system: MDA-MB-231; experiment: Cytotoxicity against human MDA-MB-231 cells assessed as cell growth at 0.01 uM after 48 hrs by sulforhodamine B assay; details: MDA-MB-231, 48 h, read-out: Activity
[18] = Growth inhibition of human Hs 578T cells after 48 hrs by sulforhodamine B assay; details: for CC50: read-out: LC50 (the source's name); summary of the method: as §2
[19] = test system: OVCAR-8; experiment: Cytotoxicity against human OVCAR8 cells assessed as cell growth at 1 uM after 48 hrs by sulforhodamine B assay; details: OVCAR-8, 48 h, read-out: Activity
[20] = test system: DU-145; experiment: Cytotoxicity against human DU145 cells assessed as cell growth at 1 uM after 48 hrs by sulforhodamine B assay; details: DU-145, 48 h, read-out: Activity
[21] = test system: HCC 2998; experiment: Cytotoxicity against human HCC2998 cells assessed as cell growth at 10 uM; details: read-out: Activity
Summary of the method: (§3)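 Single-dose NCI-60 screen at 10 µM. Cells were grown in RPMI 1640 with 5% FBS and 2 mM L-glutamine, then treated for 48 h at 37 °C. Protein was measured by SRB staining with absorbance at 515 nm. Percentage growth was recorded, and inhibition percentage was calculated as 100 minus growth percentage.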

[22] = test system: HCT-116; experiment: Cytotoxicity against human HCT116 cells assessed as cell growth at 10 uM; details: read-out: Activity; summary of the method: as §3
[23] = test system: SW-620; experiment: Cytotoxicity against human SW620 cells assessed as cell growth at 10 uM; details: read-out: Activity; summary of the method: as §1
[24] = test system: MOLT-4; experiment: Cytotoxicity against human MOLT4 cells assessed as cell growth at 10 uM after 48 hrs by sulforhodamine B assay; details: MOLT-4, 48 h, read-out: Activity
[25] = test system: NCI-H522; experiment: Cytotoxicity against human NCI-H522 cells assessed as cell growth at 10 uM after 48 hrs by sulforhodamine B assay; details: NCI-H522, 48 h, read-out: Activity
[26] = test system: UACC-62; experiment: Cytotoxicity against human UACC62 cells assessed as cell growth at 10 uM after 48 hrs by sulforhodamine B assay; details: UACC-62, 48 h, read-out: Activity
[27] = test system: IGROV-1; experiment: Cytotoxicity against human IGROV1 cells assessed as cell growth at 10 uM after 48 hrs by sulforhodamine B assay; details: IGROV-1, 48 h, read-out: Activity
[28] = test system: NCI/ADR-RES; experiment: Cytotoxicity against human NCI/ADR-RES cells assessed as cell growth at 10 uM after 48 hrs by sulforhodamine B assay; details: read-out: Activity
[29] = test system: DU-145; experiment: Cytotoxicity against human DU145 cells assessed as cell growth at 10 uM after 48 hrs by sulforhodamine B assay; details: DU-145, 48 h, read-out: Activity
[30] = Cytotoxicity against human Hs 578T cells assessed as cell growth at 10 uM after 48 hrs by sulforhodamine B assay; details: read-out: Activity

Row | SMILES | growth at 0.1 µM [1] [%] | growth at 0.1 µM [2] [%] | growth at 0.01 µM [3] [%] | growth at 0.1 µM [4] [%] | growth at 10 µM [5] [%] | growth at 10 µM [6] [%] | growth at 10 µM [7] [%] | growth at 10 µM [8] [%] | growth at 10 µM [9] [%] | growth at 1 µM [10] [%] | growth at 1 µM [11] [%] | growth at 0.001 µM [12] [%] | growth at 0.01 µM [13] [%] | GI50 [14] [µM] | TGI [14] [µM] | CC50 [14] [µM] | GI50 [15] [µM] | TGI [15] [µM] | CC50 [15] [µM] | GI50 [16] [µM] | other results
1 | COc1cc(C)cc(-c2nn(CC#N)cc2-c2ccc(-c3cccc(C(C)=O)c3)nc2)c1 | 69 | 82 | 91 | 61 | 5.94 | 6.52 | -25.8 | 10.1 | 27.3 | -14 | 23 | 95 | 96 | 2.33 | 10.6 | 87.4 | 2.63 | > 100 | > 100 | 6.62 | TGI [16]: > 100 µM; CC50 [16]: > 100 µM; growth at 0.01 µM [17]: 96%; GI50 [18]: 1.28 µM; TGI [18]: 3.87 µM; CC50 [18]: 31.2 µM; growth at 1 µM [19]: 14%; growth at 1 µM [20]: -38%; growth at 10 µM [21]: 28.6%; growth at 10 µM [22]: 10.3%; growth at 10 µM [23]: 24.8%; growth at 10 µM [24]: 14%; growth at 10 µM [25]: -40%; growth at 10 µM [26]: 25%; growth at 10 µM [27]: -40%; growth at 10 µM [28]: -14%; growth at 10 µM [29]: -48%; growth at 10 µM [30]: -57%
2 | COc1cc(C)cc(-c2nn(CC#N)cc2-c2ccnc(-c3ccc(N(C)C)cc3)c2)c1 | 15 | 39 | 97 | -19 | -17.5 | -10 | -28 | 2.56 | 34.7 | -61 | -2 | 103 | 105 | 0.353 | 1.64 | > 100 | 0.304 | 1.91 | > 100 | 0.567 | TGI [16]: > 100 µM; CC50 [16]: > 100 µM; growth at 0.01 µM [17]: 94%; GI50 [18]: 0.264 µM; TGI [18]: 0.695 µM; CC50 [18]: > 100 µM; growth at 1 µM [19]: 14%; growth at 1 µM [20]: -40%; growth at 10 µM [21]: -46.5%; growth at 10 µM [22]: -31.6%; growth at 10 µM [23]: 21.9%; growth at 10 µM [24]: 1%; growth at 10 µM [25]: -64%; growth at 10 µM [26]: -8%; growth at 10 µM [27]: -6%; growth at 10 µM [28]: -10%; growth at 10 µM [29]: -48%; growth at 10 µM [30]: -5%
3 | COc1cc(C)cc(-c2c(-c3ccnc(-c4ccc(C(C)=O)cc4)c3)cnn2CC#N)c1 | 87 | 85 | 99 | 71 | 59.9 | 50.5 | 60.1 | 97.8 | 72.6 | -14 | 15 | 100 | 105 | 1.7 | 5.4 | > 100 | 5.84 | > 100 | > 100 | > 100 | TGI [16]: > 100 µM; CC50 [16]: > 100 µM; growth at 0.01 µM [17]: 95%; GI50 [18]: 1.68 µM; TGI [18]: 5.68 µM; CC50 [18]: > 100 µM; growth at 1 µM [19]: 8%; growth at 1 µM [20]: 16%; growth at 10 µM [21]: 80.8%; growth at 10 µM [22]: 23.4%; growth at 10 µM [23]: 56.1%; growth at 10 µM [24]: 14%; growth at 10 µM [25]: -10%; growth at 10 µM [26]: 35%; growth at 10 µM [27]: 14%; growth at 10 µM [28]: 11%; growth at 10 µM [29]: 15%; growth at 10 µM [30]: -27%
